Experimental data published in ChEMBL document CHEMBL1152866, “Modulation of gene expression via disruption of NF-kappaB signaling by a bacterial small molecule” (Science, 2008).
Activity calls are given as the source filed them.

Experiments:
BMDM [1] = assay: Inhibition of heat-killed Staphylococcus aureus-induced MCP-1 mRNA expression in mouse BMDM by Northern blot analysis; assay type: functional, cell-based
Mus musculus [2] = species: Mus musculus; assay: Suppression of LPS-induced TNF expression in C57BL/6 transgenic mouse bearing IkappaBalpha-reporter after 2 hrs by luciferase reporter gene assay; assay type: functional, organism-based
How it was run: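 Animals received an injection of vehicle, LPS, C12, or LPS plus C12. Whole-animal bioluminescence was recorded 2 hours after injection as the read-out of reporter activity.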

Macrophage = assay: Inhibition of LPS-induced IkappaBalpha mRNA expression in mouse C57BL/6 mouse alveolar macrophages up to 50 uM by Northern blot analysis; assay type: functional, cell-based
BMDM [3] = assay: Inhibition of LPS-induced TNF mRNA expression in mouse BMDM up to 3 hrs by Northern blot analysis; assay type: functional, cell-based
[4] = target: T1, Inhibitor of nuclear factor kappa-B kinase subunit alpha (Mus musculus) (UniProt Q60680); assay: Inhibition of LPS-induced IkappaBalpha phosphorylation in mouse BMDM measured up to 120 mins by Western blot analysis
T1 sequence (whole entry): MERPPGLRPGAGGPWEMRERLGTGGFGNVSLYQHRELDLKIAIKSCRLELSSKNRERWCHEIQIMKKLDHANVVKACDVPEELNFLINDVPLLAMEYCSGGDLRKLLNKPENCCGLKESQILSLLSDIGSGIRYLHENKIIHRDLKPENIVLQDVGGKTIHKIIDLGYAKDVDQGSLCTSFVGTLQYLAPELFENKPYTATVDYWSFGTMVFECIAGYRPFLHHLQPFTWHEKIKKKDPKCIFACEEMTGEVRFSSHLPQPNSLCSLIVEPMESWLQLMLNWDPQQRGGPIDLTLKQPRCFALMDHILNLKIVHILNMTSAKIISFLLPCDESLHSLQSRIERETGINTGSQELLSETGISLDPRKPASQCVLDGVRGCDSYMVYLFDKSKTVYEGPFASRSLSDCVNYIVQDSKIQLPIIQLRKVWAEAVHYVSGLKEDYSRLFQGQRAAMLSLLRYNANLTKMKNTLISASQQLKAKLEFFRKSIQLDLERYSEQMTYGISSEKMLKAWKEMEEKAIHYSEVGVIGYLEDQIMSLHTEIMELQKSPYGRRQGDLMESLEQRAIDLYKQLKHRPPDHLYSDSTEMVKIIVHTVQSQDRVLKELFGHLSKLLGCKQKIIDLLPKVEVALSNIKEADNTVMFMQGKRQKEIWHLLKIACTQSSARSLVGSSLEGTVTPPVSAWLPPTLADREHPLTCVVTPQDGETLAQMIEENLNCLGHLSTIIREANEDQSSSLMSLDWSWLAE

Mus musculus [5] = species: Mus musculus; assay: Effect on IKK activity in LPS-induced mouse BMDM assessed as induction of phosphorylation of p38 treated 2 hrs after LPS challenge measured up to 120 mins by immunoblot analysis
BMDM [6] = assay: Inhibition of LPS-induced RANTES mRNA expression in mouse BMDM up to 3 hrs by Northern blot analysis; assay type: functional, cell-based
BMDM [7] = assay: Inhibition of heat-killed Staphylococcus aureus-induced B7h mRNA expression in mouse BMDM by Northern blot analysis; assay type: functional

Measured: Activity

CCCCCCCCCC(=O)CC(=O)N[C@H]1CCOC1=O
active: BMDM [1] | Mus musculus [2] | Macrophage | BMDM [3] Dose-dependent effect | [4] | Mus musculus [5] | BMDM [6] Dose-dependent effect | BMDM [7]
